Assay results from ChEMBL document CHEMBL1212774, “In vitro activity of fosfomycin against blaKPC-containing Klebsiella pneumoniae isolates, including those nonsusceptible to tigecycline and/or colistin” (2010).

Key:
Type in all cases: functional
[1] = tested on: Klebsiella pneumoniae; test: Antimicrobial activity against Klebsiella pneumoniae isolate KpKPC expressing multidrug-resistant blaKPC gene assessed as resistant isolates by disk diffusion method
Procedure, shortened: (§1)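 Fosfomycin disk diffusion with inhibition zone diameters read in mm and interpreted as susceptible, intermediate or resistant. E. coli ATCC 25922 and P. aeruginosa ATCC 27853 run as controls.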

[2] = tested on: Klebsiella pneumoniae; test: Antimicrobial activity against Klebsiella pneumoniae isolate KpKPC expressing multidrug-resistant blaKPC gene assessed as resistant isolates by Etest
Procedure, shortened: (§2)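 Etest of fosfomycin MICs, with MICs rounded up to the next doubling concentration (e.g., 48 to 64 μg/ml). E. coli ATCC 25922 and P. aeruginosa ATCC 27853 included as controls. Isolates categorised as susceptible or resistant.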

[3] = tested on: Klebsiella pneumoniae; test: Antimicrobial activity against Klebsiella pneumoniae isolate KpKPC expressing multidrug-resistant blaKPC gene assessed as susceptible isolates by Etest; procedure, shortened: as §2
[4] = tested on: Klebsiella pneumoniae; test: Antimicrobial activity against Klebsiella pneumoniae isolate KpKPC expressing multidrug-resistant blaKPC gene assessed as susceptible isolates by disk diffusion method; procedure, shortened: as §1

Q: C[C@@H]1O[C@@H]1P(=O)(O)O [FOSFOMYCIN] was tested. Which Activity [1] did it give?
A: The Activity was 2.9%.

Q: And the Activity [2]?
A: The Activity was 14.7%.

Q: What about the Activity [3] of the same compound?
A: The Activity was 61.8%.

Q: What about the Activity [4] of the same compound?
A: The Activity was 63.2%.
